The values that follow come from ChEMBL document CHEMBL1128306, “Design, synthesis, and evaluation of A/C/D-ring analogs of the fungal metabolite K-76 as potential complement inhibitors” (J Med Chem, 1995).

Where only a bound is given, the exact number is not on record here.

Experiment [1] is described as follows: Inhibitory activity against hemolysis (complement-mediated erythrocyte lysis) of antibody-sensitized sheep erythrocytes using human serum as complementary source. The format is functional. In a few lines:
(§1)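 Antibody-sensitized sheep erythrocytes were exposed to compounds and to human serum in 0.1 M HEPES, 0.15 N NaCl, pH 7.4. Serum dilution was pre-set to lyse 80–90% of cells. Incubation 60 min at 37 °C, then centrifugation and supernatant A410 for hemoglobin release. Triplicate controls without serum were subtracted. Inhibition is relative to the no-compound sample.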

For experiment [2], the species on record is Homo sapiens. The experiment can be described thus: Inhibitory activity against mitogen-stimulated PBL proliferation; Range 1.7-2.8 mM. The format is functional.
Experiment [3] is described as follows: Inhibitory activity against hemolysis of antibody-sensitized sheep erythrocytes using human serum as complementary source in multiple assay. The format is functional. In short, it runs like this: as §1
Experiment [4] can be described thus: Inhibitory activity against C5a production by activated human serum complement. It counts as functional. In a few lines: (§2)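 Human serum aliquots (400 μL) equilibrated at 37 °C with varying compound concentrations in 0.1 M Hepes, 0.15 N NaCl, pH 7.4. Complement activated with heat-aggregated IgG at 14 mg/mL, 10 min at 37 °C. C3a[desArg] and C5a[desArg] were measured by radioimmunoassay. Triplicates were averaged. Fractional inhibition is relative to the no-compound sample and the background without aggregated IgG.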

Experiment [5] is filed under the species Homo sapiens. The experiment can be described thus: Inhibitory activity against mitogen-stimulated PBL proliferation. The format is functional.
The subject of another experiment is T-cell. The experiment can be described thus: Inhibitory activity against lectin-stimulated T cell proliferation. It counts as functional, cell-based.
Experiment [6] can be described thus: (§3) Compound was tested to inhibit the production of C5a relative to C3a. The format is functional, Homo sapiens. In a few lines:
as §2

The nature of experiment [7]: as §3. It counts as functional, Homo sapiens. In a few lines:
as §2
This is another data set of the same source.

In the case of `CC1=CCC(C2(C)Cc3c(O)ccc(C(=O)O)c3O2)CC1` (stereo not given), the results for the IC50 result (in experiment [1]; in the experiment filed under Homo sapiens [2]) were “Less Effective” and less than 2.8 mM, respectively.

Turning to `C[C@@H]1CCC2C(C)(C)[C@H](O)[C@H](O)C[C@]2(C)[C@@]12Cc1c(O)cc(C(=O)O)c(C=O)c1O2` (stereo not given in full), the IC50 (in general, the concentration at which inhibition is half-maximal) in experiment [3] worked out at 570 µM; in experiment [4], 3 mM; in experiment [1] (read-out: IC50), 300 µM; in the experiment listed under Homo sapiens [5], 500 µM. Also, the inhibition entry in the experiment with T-cell is “Inhibit”.

Take `COc1ccc(C(=O)O)c2c1CC(C)(C1CC=C(C)CC1)O2` (stereo not given): the IC50 in experiment [6] was 6 mM; in experiment [7] it was 8 mM; in the experiment filed under Homo sapiens [2] it was less than 2.8 mM.
